High-throughput results from PubChem BioAssay.
RGS4 act: RGS4 potentiation or activation; HEK293 M3R/inducible RGS4, carbachol calcium flux Fluo4; hits give low values; B-score at 10 µM; 310,000 compounds, 0.92% hits;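 active means B-score of the integrated calcium signal more than 4 SD below the library mean, with starting fluorescence not abnormally high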;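 further: negative B-score means reduced calcium response which marks RGS4 activation or potentiation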
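Material: M3R-expressing HEK293 line, RGS4 induced by doxycycline | Schedule: Overnight RGS4 induction, 30 min dye load 37 °C, 20 min compound RT | Measured by: Fluo4 fluorescence kinetic imaging of calcium | Read-out: Integrated calcium ratio converted to B score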
MrgX1 ag: agonists of human MrgX1 receptor; B-score at 10 µM; Q96LB2; MrgX1-HEK293 cells, Fluo-4 calcium fluorescence, agonist mode; hits give high values; AID 588627; 310,000 compounds, 0.44% hits;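 active means calcium response B-score plate-corrected fluorescence ratio at least 3 library SD, with starting fluorescence B-score inside 5 SD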
Target sequence (Q96LB2 whole entry, looked up): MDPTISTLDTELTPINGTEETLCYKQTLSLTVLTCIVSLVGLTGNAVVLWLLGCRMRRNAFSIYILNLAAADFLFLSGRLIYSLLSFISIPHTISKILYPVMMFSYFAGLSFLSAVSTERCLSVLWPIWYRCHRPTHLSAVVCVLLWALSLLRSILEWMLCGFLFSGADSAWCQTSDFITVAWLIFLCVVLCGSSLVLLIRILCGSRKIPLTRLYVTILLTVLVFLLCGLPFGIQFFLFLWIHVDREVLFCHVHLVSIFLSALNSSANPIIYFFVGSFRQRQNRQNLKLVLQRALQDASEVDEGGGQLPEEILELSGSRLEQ
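Test system: HEK293 cells stably expressing human MrgX1 receptor; amount: 15,000 cells per well; doses: compound delivered in addition one of three; times: overnight plating before 1 h dye loading; detection: Fluo-4 NW calcium-flux fluorescence, kinetic read; read-out basis: B-scored fluorescence response ratio; controls: positive and negative controls per plate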
PHOSPHO1 block: inhibitors of human PHOSPHO1 phosphatase; Q8TCT1; inhibition, % at 13.3 µM; AID 1565; recombinant PHOSPHO1, absorbance phosphatase assay; 290,000 compounds, 1.1% hits; in the data active means inhibition above about 60%
Target sequence (Q8TCT1 whole entry, looked up): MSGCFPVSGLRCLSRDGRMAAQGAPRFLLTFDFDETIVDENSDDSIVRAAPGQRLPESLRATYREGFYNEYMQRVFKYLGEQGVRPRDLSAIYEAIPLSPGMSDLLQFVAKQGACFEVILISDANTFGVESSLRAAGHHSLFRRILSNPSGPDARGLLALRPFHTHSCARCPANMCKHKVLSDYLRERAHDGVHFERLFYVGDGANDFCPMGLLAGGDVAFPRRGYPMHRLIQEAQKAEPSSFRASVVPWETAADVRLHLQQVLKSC
MrgX1 antag: blocks BAM8-22 activation of human MrgX1 receptor; Q96LB2; MRGX1-HEK293 calcium flux, Fluo-4, BAM8-22 antagonism; hits give low values; B-score at 10 µM; 310,000 compounds, 1.3% hits; AID 588676;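 active means calcium-response B-score plate-corrected more than 3 library SD below zero, starting fluorescence within 5 deviations, no agonist response on first addition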;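 further: peak minus trough fluorescence over baseline after final BAM8-22 challenge near maximal dose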
RGS4 block: inhibitors of human RGS4. B-score at 10 µM. HEK293 M3R/RGS4 inducible, Fluo-4 calcium flux; hits give high values; triggered by carbachol at its EC20. AID 463165. 310,000 compounds, 0.45% hits;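 active means B-score, a plate-corrected calcium signal, over three deviations above library mean, with baseline fluorescence within five deviations of library mean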;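 further: RGS4 expression induced by doxycycline in cells with stable M3 receptor; B-score is computed from the integrated fluorescence ratio over baseline after carbachol; higher B-score means a larger calcium signal and so more RGS4 inhibition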
MrgX1 PAM: allosterically activates human MrgX1 receptor signaling | MrgX1-HEK293, Fluo-4 calcium flux, FDSS; hits give high values | Q96LB2 | B-score at 10 µM | 310,000 compounds, 0.63% hits;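 active means plate-corrected calcium response at least 3 library SD above typical, normal starting fluorescence, not activating the receptor alone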;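 further: compound read alongside a low EC10 to EC30 dose of BAM8-22 agonist; peak minus trough fluorescence over baseline measured at the second addition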
The depositor's hits bear a star; i = inactive; . = not tested or not shown. Sampled rows, rich in hits. Any-hit rate of the full collection: about 4.5%.

SMILES	RGS4 act	MrgX1 ag	PHOSPHO1 block	MrgX1 antag	RGS4 block	MrgX1 PAM
NC(=O)c1c(NC(=O)CSc2nnc(-c3ccco3)n2-c2ccccc2)sc2c1CCC2	i	i	81.6*	i	i	i
COc1ccc(/C=N/NC(=O)c2cccc(NC(C)=O)c2)c(C(=O)O)c1OC	i	i	-12.7	i	i	i
Cc1ccc2[nH]c3c(c2c1)CN(C(=O)CN1CCCc2ccccc21)CC3	i	i	69.9*	i	i	i
COc1ccc(Cl)cc1NC(=O)CCN1C(=O)C2C3CCC(C3)C2C1=O (stereo not drawn)	i	i	26.6	i	i	i
O=C(Nc1ccc(S(=O)(=O)N2CCCCC2)cc1)c1ccc(CN2CCOCC2)cc1	i	i	-5.6	-7.67*	i	i
O=C(c1nn2c(C(F)(F)F)cc(-c3ccccc3)nc2c1Cl)N1CCN2CCCC2C1 (stereo not drawn)	i	.	.	.	i	.
CC(=O)c1cccc(NC(=S)Nc2cccc3ccccc23)c1	i	i	11.1	i	i	i
CCc1nnc(NC(=O)CSc2nnc(-c3ccccc3NC(=O)c3ccccc3)o2)s1	i	i	68.0*	i	i	i
Cc1ccc(OCC2Cn3c(nc4c3c(=O)[nH]c(=O)n4C)O2)cc1C (stereo not drawn)	i	i	29.2	i	i	i
Oc1ccc2ccccc2c1CNc1cnc2ccccc2c1	i	i	106.3*	i	i	i
N#Cc1ccccc1S(=O)(=O)c1ccccc1C(=O)Nc1ccccc1	i	i	43.6	i	i	i
O=C(Cn1c(NCCO)nc2ccccc21)NCCc1ccccc1	i	i	-2.7	i	i	i
COc1ccc(-n2cc(CN3CCCC3)c(-c3cccc(F)c3)n2)cc1	i	i	61.1*	i	i	i
O=C1/C(=C/c2c[nH]c3ccccc23)CCC/C1=C\c1c[nH]c2ccccc12	i	i	-2.0	i	i	8.55*
Cc1nc(C(C)NC(=O)c2ccc(OC3CCN(Cc4ccccn4)CC3)cc2)c(C)s1 (stereo not drawn)	i	i	81.1*	i	i	i
CC(C)CC(=O)Nc1ccc(C(=O)COC(=O)C2CCC2)cc1	i	i	28.0	i	i	i
Cc1cc(N/N=C/c2c(O)ccc3ccccc23)nc(-c2ccccc2O)n1	-7.96*	i	-11.9	i	i	i
c1ccc(-c2ccc3ccccc3n2)cc1	i	i	.	i	i	i
Cc1nn(CC(=O)Nc2ccc(S(N)(=O)=O)cc2)c(=O)c2ccccc12	i	i	24.2	i	i	i
CN(C)c1ccc(/C=C/c2nc3ccccc3c(=O)n2CCO)cc1	i	32.2*	33.7	i	i	i
COCCN(Cc1ccccc1)C(=O)c1cc(-c2ccc(OC)c(OC)c2)nc2ccccc12	-8.73*	i	14.5	i	i	i
CCN(CC)c1ccc2cc(C(=O)NCc3ccc(F)cc3)c(=N)oc2c1	i	36.5*	46.6	i	i	i
Cc1[nH]n(-c2ccccc2)c(=O)c1C(c1ccccc1[N+](=O)[O-])C(C#N)C#N (stereo not drawn)	i	35.9*	10.6	i	i	i
O=C(Nc1cc(-c2nc3ncccc3o2)ccc1Cl)c1ccc([N+](=O)[O-])o1	i	i	6.5	i	i	i
CC(=O)c1ccc(OCc2cc(C(=O)N(C)C(C)c3nccs3)no2)cc1 (stereo not drawn)	i	.	21.8	.	i	.
SMILES	RGS4 act	MrgX1 ag	PHOSPHO1 block	MrgX1 antag	RGS4 block	MrgX1 PAM
Cc1cccc(C(c2c(C)nn(-c3ccccc3)c2N)c2c(C)nn(-c3ccccc3)c2N)c1	i	i	97.2*	i	i	i
COc1ccc(C(=O)NNC(=S)NC(=O)/C=C/c2cccs2)cc1	i	i	89.7*	i	i	i
CN(C)c1ccc2nc3ccc(=[N+](C)C)cc-3sc2c1	-7.55*	i	-14.1	i	i	i
CCOc1ccc(S(=O)(=O)Nc2cc(Sc3ncn[nH]3)c3oc(=O)sc3c2)cc1	i	i	102.9*	i	i	i
COc1ccc2sc(N(CCCN(C)C)C(=O)c3ccc(S(=O)(=O)N4CCCC4)cc3)nc2c1	-7.25*	i	.	i	i	i
CC(C)NC(=O)CCCc1c[nH]c2ccccc12	i	i	19.9	i	i	i
CCN1CCN(C2=C(NS(=O)(=O)c3ccc(NC(C)=O)cc3)C(=O)c3ccccc3C2=O)CC1	i	i	34.4	i	i	i
Cc1ccc(/C(O)=C2/C(=O)C(=O)N(c3ccccn3)C2c2ccc([N+](=O)[O-])cc2)cc1 (stereo not drawn)	i	i	24.7	-4.82*	i	i
CCOC(=O)c1sc(NC(=O)CCC(=O)O)nc1C	i	i	-0.8	i	i	i
Cc1cccc(NC(=S)N(Cc2cccs2)Cc2cc3cc(C)cc(C)c3[nH]c2=O)c1	i	i	-0.8	-5.45*	i	i
NC(=O)Cn1ccc(O)c(Cc2ccc(Cl)cc2Cl)c1=O	i	i	23.9	i	i	i
CC(CN(C)C)CN1c2ccccc2CCc2ccccc21 (stereo not drawn)	i	i	4.0	-4.88*	i	i
Cc1nc2ccc(S(=O)(=O)NCC(=O)NCCc3ccc(Cl)cc3)cc2s1	i	i	70.0*	i	i	i
O=Cc1cc2ccccc2nc1SCCCF	i	i	32.6	-5.83*	i	i
O=C(COC(=O)c1n[nH]c2ccccc12)c1cccc(Br)c1	i	i	60.6*	-5.45*	i	i
Cc1ccc(C)c(N2C(=N)S/C(=C\c3ccc(-c4ccccc4C(=O)O)o3)C2=O)c1	i	i	-23.5	i	i	11.5*
CCC1CCCCN1C(=O)CCn1c(=O)oc2ccccc21 (stereo not drawn)	i	i	.	i	i	i
COC(=O)c1[nH]c2ccccc2c1NC(=O)CN1CCCCCC1	i	i	65.3*	i	i	i
CCc1nnc(NC(=O)CSc2nnc(CNc3ccc(Cl)cc3)o2)s1	i	i	61.5*	i	i	i
